Consider 19 molecules from ChEMBL document CHEMBL3352477 (ACS Med Chem Lett, 2015).

For experiment [1], the system named is HT-1080. The experiment is described as follows: Inhibition of human XBP1 splicing in human HT1080-CMV-XBP1-Luciferase cells assessed as luciferase signal by Promega Bright-Glo luciferase assay. The format is functional. The gist of the method:
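HT1080 cells carried an XBP1–luciferase fusion that is in frame and expressed only from the spliced XBP1 transcript. Thapsigargin induced the UPR and activated IRE1α to drive splicing. The luciferase signal was quantified as the measure of cellular XBP1 splicing.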

Experiment [2] concerns the target Mitogen-activated protein kinase 10 (Homo sapiens, UniProt P53779). The experiment is described as follows: Inhibition of human wild type JNK3 using biotinylated ATF2 substrate assessed as phosphorylation at thr53 on ATF2 by fluorescent plate reader.
Experiment [3] deals with Serine/threonine-protein kinase/endoribonuclease IRE1 (Homo sapiens, UniProt O75460). The experiment is described as follows: Inhibition of human IRE1alpha using 5'[6FAM]-GAGUCCGCAGCACUC-[BHQ1]3' substrate by biochemical fluorescence quenching assay. The gist of the method:
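RNase activity of autophosphorylated IRE1α, read as cleavage of an XBP1 stem-loop RNA substrate. This format picks up inhibitors acting at either the kinase or the RNase domain.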

The nature of experiment [4]: Inhibition of aurora (unknown origin) assessed as phosphorylation of histone H3. The arrangement: species or system Homo sapiens.

Serine/threonine-protein kinase/endoribonuclease IRE1, sequence (O75460 whole entry, the tested form may be a part): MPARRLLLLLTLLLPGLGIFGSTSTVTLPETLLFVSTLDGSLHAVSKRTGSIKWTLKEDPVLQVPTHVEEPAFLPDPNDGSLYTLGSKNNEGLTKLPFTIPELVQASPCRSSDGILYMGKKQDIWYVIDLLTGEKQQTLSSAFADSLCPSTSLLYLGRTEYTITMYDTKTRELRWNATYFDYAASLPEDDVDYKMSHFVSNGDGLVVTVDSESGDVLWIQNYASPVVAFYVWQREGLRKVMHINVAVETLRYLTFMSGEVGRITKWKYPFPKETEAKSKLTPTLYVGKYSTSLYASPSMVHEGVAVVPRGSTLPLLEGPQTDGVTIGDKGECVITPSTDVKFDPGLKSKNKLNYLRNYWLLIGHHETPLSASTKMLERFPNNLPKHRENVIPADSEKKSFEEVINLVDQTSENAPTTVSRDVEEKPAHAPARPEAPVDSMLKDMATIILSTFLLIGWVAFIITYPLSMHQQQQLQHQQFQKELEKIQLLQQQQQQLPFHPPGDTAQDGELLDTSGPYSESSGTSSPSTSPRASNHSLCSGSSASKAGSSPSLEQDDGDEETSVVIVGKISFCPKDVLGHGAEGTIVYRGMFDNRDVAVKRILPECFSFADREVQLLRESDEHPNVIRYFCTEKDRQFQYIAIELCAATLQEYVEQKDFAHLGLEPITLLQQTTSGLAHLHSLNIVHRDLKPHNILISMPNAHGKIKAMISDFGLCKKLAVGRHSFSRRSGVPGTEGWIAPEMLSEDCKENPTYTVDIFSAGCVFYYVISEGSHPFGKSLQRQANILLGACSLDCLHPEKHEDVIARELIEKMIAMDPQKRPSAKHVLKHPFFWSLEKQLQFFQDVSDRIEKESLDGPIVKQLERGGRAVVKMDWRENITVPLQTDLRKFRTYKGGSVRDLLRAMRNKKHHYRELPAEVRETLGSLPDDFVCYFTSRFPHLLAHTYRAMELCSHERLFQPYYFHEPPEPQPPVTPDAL
Mitogen-activated protein kinase 10, sequence (P53779 whole entry): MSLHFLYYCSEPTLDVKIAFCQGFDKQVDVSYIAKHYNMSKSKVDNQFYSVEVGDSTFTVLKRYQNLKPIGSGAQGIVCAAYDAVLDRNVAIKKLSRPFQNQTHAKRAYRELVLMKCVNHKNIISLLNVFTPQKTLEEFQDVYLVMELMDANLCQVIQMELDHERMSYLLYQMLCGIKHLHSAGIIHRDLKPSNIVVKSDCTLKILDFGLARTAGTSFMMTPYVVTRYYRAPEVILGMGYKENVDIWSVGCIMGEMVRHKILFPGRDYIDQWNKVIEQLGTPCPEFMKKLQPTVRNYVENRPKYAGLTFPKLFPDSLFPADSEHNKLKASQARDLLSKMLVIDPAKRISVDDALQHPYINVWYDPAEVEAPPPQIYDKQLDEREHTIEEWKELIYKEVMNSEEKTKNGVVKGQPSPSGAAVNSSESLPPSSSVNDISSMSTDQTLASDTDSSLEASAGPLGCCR

Take `c1cnc(Oc2ccc(Nc3nc4ccccc4[nH]3)c3ccccc23)c(-c2ccnc(N[C@H]3CCCNC3)n2)c1`: the IC50 in experiment [1] is 31 nM; in experiment [2], 31 nM; in experiment [3], 9.7 nM.
As to `N[C@H]1CC[C@H](Nc2nccc(-c3cccnc3Oc3ccc(NS(=O)(=O)c4ccccc4Cl)c4ccccc34)n2)CC1`, the values for the IC50 in experiment [1], in experiment [2] and in experiment [3] were 580 nM, 400 nM and 31 nM, respectively.
The like results for `CC(C)CCNc1nccc(-c2cccnc2Oc2ccc(Nc3nc4ccccc4[nH]3)c3ccccc23)n1` were, in that order, 15000 nM, 32 nM and more than 99000 nM.
On the same counts, the results for `Cc1cc(NS(=O)(=O)c2ccccc2Cl)c2ccccc2c1Oc1ncccc1-c1ccnc(N[C@H]2CC[C@H](N)CC2)n1` are 42 nM, 1600 nM and 14 nM.
On the same counts, the results for `Cc1cc(Nc2nc3ccccc3o2)c2ccccc2c1Oc1ncccc1-c1ccnc(N[C@H]2CC[C@H](N)CC2)n1` are 51 nM, 7 nM and 14 nM.
On to `CN(C)CCNc1nccc(-c2cccnc2Oc2ccc(Nc3nc4ccccc4[nH]3)c3ccccc23)n1`, for which the IC50 in experiment [1] came to 270 nM; in experiment [2], 350 nM; in experiment [3] it was 71 nM; in experiment [4] it was 16000 nM.
With `N[C@H]1CC[C@H](Nc2nccc(-c3cccnc3Oc3ccc(Nc4nc5ccccc5[nH]4)c4ccccc34)n2)CC1`, the IC50 in experiment [1] amounted to 33 nM; in experiment [2], 1.9 nM; in experiment [3] it was 11 nM.
On the same counts, the results for `COc1ccccc1S(=O)(=O)Nc1cc(C)c(Oc2ncccc2-c2ccnc(N[C@H]3CC[C@H](N)CC3)n2)c2ccccc12` are 440 nM, 1200 nM and 54 nM.
On the same counts, the results for `Cc1cc(NS(=O)(=O)c2ccccc2)c2ccccc2c1Oc1ncccc1-c1ccnc(N[C@H]2CC[C@H](N)CC2)n1` are 590 nM, 2200 nM and 45 nM.
Consider `Cc1cc(Nc2nc3ccccc3[nH]2)c2ccccc2c1Oc1ncccc1-c1ccnc(NCCN(C)C)n1`, for which the IC50 in experiment [1] is 200 nM; in experiment [2], 710 nM; in experiment [3], 14 nM; in experiment [4] it was more than 50000 nM.
For `Cc1cc(Nc2nc3ccccc3[nH]2)c2ccccc2c1Oc1ncccc1-c1ccnc(N[C@H]2CC[C@H](N)CC2)n1`, the figures for the IC50 in experiment [1], in experiment [2] and in experiment [3] were 33 nM, 1.9 nM and 6.4 nM, respectively.
The like results for `Cc1cc(NS(=O)(=O)c2ccccc2C#N)c2ccccc2c1Oc1ncccc1-c1ccnc(N[C@H]2CC[C@H](N)CC2)n1` were, in that order, 62 nM, 400 nM and 12 nM.
The like results for `OCCNc1nccc(-c2cccnc2Oc2ccc(Nc3nc4ccccc4[nH]3)c3ccccc23)n1` were, in that order, 870 nM, 12 nM and 170 nM.
The like results for `CN1CCCC(Nc2nccc(-c3cccnc3Oc3ccc(Nc4nc5ccccc5[nH]4)c4ccccc34)n2)C1` (centres undefined) were, in that order, 310 nM, 5.5 nM and 29 nM.
Turning to `N[C@H]1CC[C@@H](Nc2nccc(-c3cccnc3Oc3ccc(Nc4nc5ccccc5[nH]4)c4ccccc34)n2)CC1`, the IC50 in experiment [1] is 340 nM; in experiment [2] it was 7.5 nM; in experiment [3], 43 nM.
The like results for `c1cnc(Oc2ccc(Nc3nc4ccccc4[nH]3)c3ccccc23)c(-c2ccnc(N[C@@H]3CCCNC3)n2)c1` were, in that order, 570 nM, 14 nM and 51 nM.
The like results for `Cc1ccc2c(NS(=O)(=O)c3ccccc3Cl)cccc2c1Oc1ncccc1-c1ccnc(N[C@H]2CCCNC2)n1` were, in that order, 99 nM, 2500 nM and 13 nM.
On the same counts, the results for `Cc1ccc2c(NS(=O)(=O)c3ccccc3Cl)cccc2c1Oc1ncccc1-c1ccnc(N[C@H]2CC[C@H](N)CC2)n1` are 120 nM, 540 nM and 22 nM.
Regarding `Cc1cc(Nc2nc3ccccc3[nH]2)c2ccccc2c1Oc1ncccc1-c1ccnc(N[C@H]2CCCNC2)n1`, the figures for the IC50 in experiment [1], in experiment [2] and in experiment [3] were 13 nM, 20 nM and 5.1 nM, respectively.
